Series [1] deals with T1, α7 nAChRs (Macaca mulatta, UniProt Q866A2). As to the kind of experiment: [18F]ASEM PET blocking scans with nicotine, varenicline and cold ASEM. Conditions: for receptor occupancy: Lassen plot.
The target of series [2] is T1, α7 nAChRs. The format is in vivo. Conditions: 2TCM, rhesus monkey; for K1: average across all subjects and gray matter regions.
In series [3] the target is T2, α7 nAChRs (Homo sapiens, UniProt P36544). As to the kind of experiment: [18F]ASEM PET imaging in human brain, kinetic modeling and test-retest. The format is in vivo. The note with it: for K1 / VT / VT/fp: humans n=6; for VT TRV / VT/fp TRV: humans n=4.
T2 sequence (P36544 23-502): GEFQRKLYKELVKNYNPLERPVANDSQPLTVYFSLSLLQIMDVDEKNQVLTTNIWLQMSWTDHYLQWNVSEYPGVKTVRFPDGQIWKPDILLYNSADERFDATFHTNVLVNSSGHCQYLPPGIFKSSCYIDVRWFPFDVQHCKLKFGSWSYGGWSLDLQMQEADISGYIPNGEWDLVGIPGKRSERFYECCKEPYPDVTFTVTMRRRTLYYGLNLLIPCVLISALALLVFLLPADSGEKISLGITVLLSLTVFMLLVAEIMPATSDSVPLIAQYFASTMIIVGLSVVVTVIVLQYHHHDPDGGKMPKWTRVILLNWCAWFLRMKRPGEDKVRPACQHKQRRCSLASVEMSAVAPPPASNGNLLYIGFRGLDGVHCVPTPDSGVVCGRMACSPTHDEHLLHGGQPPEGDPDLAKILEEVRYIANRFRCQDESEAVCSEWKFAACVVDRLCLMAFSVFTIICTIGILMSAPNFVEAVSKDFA
Series [4] is described as follows: Parent [18F]ASEM in human arterial plasma. The format is in vivo. Conditions: for parent [18F]ASEM fraction of radioactivity in plasma: human arterial plasma. The gist of the method: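 Six healthy volunteers (5 M, 1 F; 26–51 y) received 317±87 MBq radiotracer as a 1-min slow bolus into a forearm vein. Manual radial-artery samples were taken over 180 min post-injection. Plasma was analysed by HPLC for parent fraction, giving the metabolite-corrected arterial input function, expressed as SUV.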

Series [5] is classed as in vivo, Macaca mulatta. The note with it: arterial plasma, 120 min post-injection, averaged across subjects, rhesus monkey.
Series [6] deals with T2, α7 nAChRs. The note with it: two subjects, initial [18F]ASEM human study ref 11; cited from earlier work.
Series [7] can be described thus: Plasma free fraction. It counts as in vitro ADME, Macaca mulatta. Conditions: rhesus monkey plasma, ultrafiltration. An outline of the steps: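 Plasma from arterial samples of anesthetized rhesus monkeys during radiotracer PET scans was tested. Free fraction was measured by ultrafiltration in triplicate for each scan.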
The nature of series [8]: Plasma free fraction. The format is in vitro ADME, human.
The target of series [9] is α7 nAChRs. Conditions: full agonist ref 16, 17; cited from earlier work.
Setting [10] is: 0.24 mg/kg nicotine, averaged across regions, one value per animal (two animals).
Where [11] appears, read: 0.33 mg/kg varenicline, one value per animal (two animals).

Where “and” joins values, the source holds several entries; their conditions need not be identical. Equal values may be shown once. Read-outs that look alike come from different tables or passages of the source.

The source of these data is paper PMC5400702 (European journal of nuclear medicine and molecular imaging, 2017).

T1 sequence (Q866A2 23-502): as the sequence (P36544 23-502) above, with N171S, R186K, V373M, V376A counted along it

As to `O=S1(=O)c2cc(N3CCN4CCC3CC4)ccc2-c2cccc(F)c21` [ASEM], the receptor occupancy on α7 nAChRs [1] (0.67 mg/kg cold ASEM, one animal) was 18.8% and 19%; at α7 nAChRs [1] (1.24 mg/kg cold ASEM, two animals) it was 36.7% and 40.2% and 37–40%.

Consider `O=S1(=O)c2cc(N3CCN4CCC3CC4)ccc2-c2cccc([18F])c21` [[^18F]ASEM], for which the K1 was determined as 0.59±0.14 mL/cm^3·min^−1 on α7 nAChRs [2]; 0.33±0.03 mL/cm^3 per min at α7 nAChRs [3] (1TCM, Caudate); 0.36±0.08 mL/cm^3 per min on α7 nAChRs [3] (1TCM, Cerebellum); 0.35±0.07 mL/cm^3 per min at α7 nAChRs [3] (1TCM, Frontal Cortex); 0.26±0.04 mL/cm^3 per min at α7 nAChRs [3] (1TCM, Hippocampus); 0.37±0.06 mL/cm^3 per min at α7 nAChRs [3] (1TCM, Occipital Cortex). Besides, the K1 on α7 nAChRs [3] (1TCM, Putamen) is on record as 0.39±0.10 mL/cm^3 per min; on α7 nAChRs [3] (1TCM, Thalamus), 0.38±0.08 mL/cm^3 per min. The same molecule gave a k2 on α7 nAChRs [2] of 0.022 ± 0.010 min⁻¹. Moreover, the VND at α7 nAChRs [1] (estimated from Lassen plots, one value per animal (two animals)) was 25.3 mL/cm^3 and 16.0 mL/cm^3. Moreover, the VT on α7 nAChRs [3] (1TCM, Caudate) is 22.4±3.9 mL/cm^3; at α7 nAChRs [3] (1TCM, Cerebellum), 20.0±3.2 mL/cm^3; at α7 nAChRs [3] (1TCM, Frontal Cortex) it was 24.7±3.0 mL/cm^3; at α7 nAChRs [3] (1TCM, Hippocampus), 21.7±2.3 mL/cm^3; at α7 nAChRs [3] (1TCM, Occipital Cortex), 25.6±3.1 mL/cm^3; on α7 nAChRs [3] (1TCM, Putamen), 25.8±3.6 mL/cm^3. The VT at α7 nAChRs [3] (1TCM, Temporal Cortex) came out at 26.1±3.7 mL/cm^3; on α7 nAChRs [3] (1TCM, Thalamus), 26.6±3.3 mL/cm^3; on α7 nAChRs [3] (MA1, Caudate), 21.6±2.6 mL/cm^3; at α7 nAChRs [3] (MA1, Cerebellum) it was 19.6±2.5 mL/cm^3; on α7 nAChRs [3] (MA1, Frontal Cortex), 24.6±2.7 mL/cm^3; at α7 nAChRs [3] (MA1, Hippocampus), 21.7±2.1 mL/cm^3. The VT worked out at 25.7±2.7 mL/cm^3 on α7 nAChRs [3] (MA1, Occipital Cortex); 25.4±3.0 mL/cm^3 on α7 nAChRs [3] (MA1, Putamen); 25.8±3.2 mL/cm^3 at α7 nAChRs [3] (MA1, Temporal Cortex); 25.9±2.9 mL/cm^3 at α7 nAChRs [3] (MA1, Thalamus). Moreover, the “underestimation of VT with truncated data” value at α7 nAChRs [3] (60 min of data vs 180 min, humans) is listed as 7.4±5.1%; at α7 nAChRs [3] (90 min of data vs 180 min, humans) it was 5.5±3.8%; at α7 nAChRs [3] (120 min of data vs 180 min, humans) it was 4.2±2.6%. For the same molecule, the “test-retest variability of VT” value at α7 nAChRs [3] (MA1, 120 min of data, four human subjects, all regions) is 11.7±9.8%; at α7 nAChRs [6] it was 10.8±5.1%. The “VT TRV” value on α7 nAChRs [3] (MA1, Caudate) is reported as 12.5±8.1%; on α7 nAChRs [3] (MA1, Cerebellum) it was 13.4±7.6%; at α7 nAChRs [3] (MA1, Frontal Cortex), 11.0±11.4%; at α7 nAChRs [3] (MA1, Hippocampus) it was 10.9±8.4%; on α7 nAChRs [3] (MA1, Occipital Cortex) it was 10.5±10.5%; on α7 nAChRs [3] (MA1, Putamen) it was 12.0±8.1%. In addition, the “VT TRV” value at α7 nAChRs [3] (MA1, Temporal Cortex) turned out to be 11.8±10.1%; on α7 nAChRs [3] (MA1, Thalamus) it was 11.0±6.4%. Besides, the “VT/fp TRV” value at α7 nAChRs [3] (MA1, Caudate) stood at 6.8±7.4%; at α7 nAChRs [3] (MA1, Cerebellum), 7.8±6.2%; on α7 nAChRs [3] (MA1, Frontal Cortex), 10.2±7.7%; at α7 nAChRs [3] (MA1, Hippocampus), 8.0±7.8%; on α7 nAChRs [3] (MA1, Occipital Cortex), 9.9±8.4%; at α7 nAChRs [3] (MA1, Putamen) it was 7.8±7.5%. The “VT/fp TRV” value stood at 9.1±7.8% on α7 nAChRs [3] (MA1, Temporal Cortex) and 6.9±7.8% at α7 nAChRs [3] (MA1, Thalamus). The VT/fp on α7 nAChRs [3] (MA1, Caudate) stood at 288±72 mL/cm^3; at α7 nAChRs [3] (MA1, Cerebellum), 259±57 mL/cm^3; on α7 nAChRs [3] (MA1, Frontal Cortex) it was 326±66 mL/cm^3; on α7 nAChRs [3] (MA1, Hippocampus) it was 287±58 mL/cm^3; at α7 nAChRs [3] (MA1, Occipital Cortex) it was 339±70 mL/cm^3; at α7 nAChRs [3] (MA1, Putamen), 335±66 mL/cm^3. The VT/fp on α7 nAChRs [3] (MA1, Temporal Cortex) came to 342±75 mL/cm^3; on α7 nAChRs [3] (MA1, Thalamus) it was 343±75 mL/cm^3. Further, the “test-retest variation of VT/fP” value at α7 nAChRs [3] (MA1, four human subjects, all regions) turned out to be 9.3±7.3%. Besides, at α7 nAChRs [3] (human brain), the “peak SUV in brain” value was 3.0–4.5 SUV. In addition, the “time of peak radioactivity concentration in brain” value at α7 nAChRs [3] (human brain, post-injection) is 20 to 30 min. In addition, at α7 nAChRs [3] (humans, administered mass 132±185 ng), the “pharmacological effects following administration” value is listed as “No detectable pharmacological effects”. Moreover, the “VT higher than previously reported values” at α7 nAChRs [3] (humans, compared with ref 11) was “roughly 15%”. Moreover, the entries for the “parent [18F]ASEM fraction of radioactivity in plasma” value in [4] (60 min after injection) and in series [4] (180 min post-injection) were 27.5±7.9% and 8.8±1.6%, respectively. Moreover, in series [4] (humans), the “time of peak of parent [18F]ASEM curve in arterial plasma” value is recorded as 1.25 min. Also, the “SUV of parent [18F]ASEM curve in arterial plasma at end of scans” value in series [4] (humans, 180 min post-injection) stood at 0.47±0.08 SUV. Besides, the “peak SUV of parent [18F]ASEM curve in arterial plasma” value in [4] (humans, at 1.25 min) is on record as 4.4±1.2 SUV. In series [5], the “parent fraction of total plasma radioactivity” value came to 16%. Besides, in the series “Plasma free fraction [7]”, the “free fraction (fP) in plasma” value came to 14.9±1.1%. Further, in “Plasma free fraction [8]” (four human subjects), the “test-retest variation of plasma free fraction (fP)” value is −5.3±18.0%. For the same molecule, the fP in the series “Plasma free fraction [8]” (human plasma) was 7.7±1.3%.

Take `O=S1(=O)c2ccc([18F])cc2-c2ccc(N3CCN4CCC3CC4)cc21` [[^18F]DBT-10]: at α7 nAChRs [2], the K1 was 0.66±0.11 mL/cm^3·min^−1 and the k2 worked out at 0.024 ± 0.010 min⁻¹. Moreover, the “parent fraction of total plasma radioactivity” value in series [5] is recorded as 30%. In addition, the “free fraction (fP) in plasma” value in the series “Plasma free fraction [7]” turned out to be 18.3±3.9%.

`CN1CCC[C@H]1c1cccnc1` [nicotine]: on α7 nAChRs [1] (setting [10]), the “change of [18F]ASEM VT” value was −0.1±6.7% and 5.3±9.1%; the “change of [18F]ASEM VT/fP” value was −7.2±6.2% and −3.0±8.4%.

Broadly, the Ki is a dissociation constant, usually derived from enzyme kinetics or from competition with a known ligand. Consider `c1cnc2cc3c(cc2n1)[C@@H]1CNC[C@H]3C1` [varenicline], for which, at α7 nAChRs [1] (setting [11]), the “change of [18F]ASEM VT” value is −2.6±6.2% and 5.2±16.9%; the “change of [18F]ASEM VT/fP” value is −1.6±5.5% and −5.4±15.2%. On α7 nAChRs [9], the inhibitory constant (Ki) was 322 nM.
